Measurements reported in ChEMBL document CHEMBL4311940, “Design, Synthesis, and Biological Evaluation of 4-Methyl Quinazoline Derivatives as Anticancer Agents Simultaneously Targeting Phosphoinositide 3-Kinases and Histone Deacetylases” (J Med Chem, 2019).
Active and inactive are the calls of the source. The calls are words filed in the database; no cut-off is given here.

Legend:
[1] = Drug metabolism in rat bile assessed as glucuronide metabolite formation at 0.74 mg/kg, iv after 1 hr by LC/MS/MS analysis; assay type: ADME, organism-based; details: in vivo
[2] = target: Phosphatidylinositol 4,5-bisphosphate 3-kinase catalytic subunit gamma isoform (Homo sapiens, UniProt P48736); assay: Binding affinity to wild-type human partial length PIK3CG (S144 to A1102 residues) expressed in mammalian expression system assessed as residual binding level at 1 uM by Kinomescan method relative to control
Sequence of Phosphatidylinositol 4,5-bisphosphate 3-kinase catalytic subunit gamma isoform (P48736 whole entry, looked up, the tested form may be a part, canonical isoform): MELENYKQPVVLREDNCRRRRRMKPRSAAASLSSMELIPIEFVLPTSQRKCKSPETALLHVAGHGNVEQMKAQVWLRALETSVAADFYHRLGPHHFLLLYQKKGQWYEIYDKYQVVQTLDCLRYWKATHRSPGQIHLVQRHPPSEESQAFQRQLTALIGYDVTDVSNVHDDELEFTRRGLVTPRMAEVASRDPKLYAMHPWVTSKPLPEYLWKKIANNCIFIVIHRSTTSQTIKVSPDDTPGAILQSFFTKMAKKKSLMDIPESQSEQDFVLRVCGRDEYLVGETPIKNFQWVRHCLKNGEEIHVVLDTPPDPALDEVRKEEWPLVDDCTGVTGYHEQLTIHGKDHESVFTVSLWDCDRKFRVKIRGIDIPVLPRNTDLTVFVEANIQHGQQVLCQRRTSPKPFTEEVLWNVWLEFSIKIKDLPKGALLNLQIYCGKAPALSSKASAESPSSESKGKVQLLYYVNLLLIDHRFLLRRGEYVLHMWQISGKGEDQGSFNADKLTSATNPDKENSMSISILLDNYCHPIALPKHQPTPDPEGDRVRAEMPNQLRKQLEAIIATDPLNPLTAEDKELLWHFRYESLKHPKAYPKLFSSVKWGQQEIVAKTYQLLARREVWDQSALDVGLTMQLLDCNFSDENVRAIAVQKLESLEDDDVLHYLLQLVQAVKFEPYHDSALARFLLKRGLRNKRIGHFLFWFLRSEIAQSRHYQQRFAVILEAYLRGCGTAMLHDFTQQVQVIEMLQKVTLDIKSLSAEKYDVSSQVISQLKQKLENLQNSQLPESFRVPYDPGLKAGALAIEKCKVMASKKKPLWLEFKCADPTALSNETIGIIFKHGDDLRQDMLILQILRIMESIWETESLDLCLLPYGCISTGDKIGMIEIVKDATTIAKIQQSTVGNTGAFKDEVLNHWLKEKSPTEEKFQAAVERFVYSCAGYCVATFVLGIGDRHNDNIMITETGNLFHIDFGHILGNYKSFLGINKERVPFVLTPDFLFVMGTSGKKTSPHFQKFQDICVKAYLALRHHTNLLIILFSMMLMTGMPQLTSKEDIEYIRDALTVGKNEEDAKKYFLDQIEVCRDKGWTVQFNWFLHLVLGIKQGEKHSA
Outline: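 Kinomescan binding screen at 1 μM across 97 kinases.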

Homo sapiens [3] = organism: Homo sapiens; assay: Inhibition of HDAC/PI3K in human HCT116 cells assessed as increase in cleaved PARP level at 0.5 to 5 uM after 16 hrs by Western blot analysis; assay type: cell-based
Outline: (§1)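 Immunoblot of HCT116 lysates (RIPA). 40 μg protein per lane on 10−12% SDS-PAGE, transferred to nitrocellulose, blocked 0.5 h in 5% milk/TBST. Primary antibodies 1:1000 overnight at 4 °C, secondary 1:1000 for 1 h, bands visualized by enhanced ECL.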

[4] = Terminal half life in ICR mouse at 3 mg/kg, iv measured after 0.033 to 24 hrs by LC/MS/MS analysis; assay type: ADME, organism-based; details: in vivo, read-out: beta t1/2 (converted)
Outline: (§2)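 Male-unspecified ICR mice, 3 per group iv (3 mg/kg in 10% DMSO/saline) and 5 per group po (30 mg/kg in 0.5% cmc/0.3% Tween 80). Blood sampled 0.033 (iv) or 0.083 (po) to 24 h. Plasma extracted with acetonitrile, analysed by LC/MS/MS; noncompartmental analysis.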

[5] = Terminal half life in ICR mouse at 30 mg/kg, po measured after 0.083 to 24 hrs by LC/MS/MS analysis; assay type: ADME, organism-based; details: in vivo, read-out: beta t1/2 (converted); outline: as §2
HCT-116 = assay: Antitumor activity against human HCT116 cells xenografted in athymic nude BALB/c mouse assessed as tumor growth inhibition at 150 mpk, po measured 2 times every week relative to control; assay type: functional; details: HCT-116, po, read-out: TGI
Outline: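 Female BALB/c-nu/nu mice, 6–8 weeks, given 2 × 10^6 HCT116 cells in 0.2 mL saline s.c. right flank; randomized at 100–200 mm3. Daily oral dosing in 0.5% cmc with Tween 80; vehicle controls.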

Mus musculus [6] = assay: In vivo inhibition of PI3K/HDAC in tumor of human HCT116 cells xenografted in athymic nude BALB/c mouse assessed as reduction in phosphorylated Ki67 expression by DAB staining based immunohistochemistry method; assay type: functional, organism-based
Outline: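 HCT116 xenograft tumors from treated and vehicle mice stained immunohistochemically for Ki67, acetyl-H3 and p-AKT(S473) (200×); integrated optical density quantified; mean ± SEM, n = 5−7, one-way ANOVA versus vehicle.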

HGC-27 = assay: Antitumor activity against human HGC27 cells xenografted in athymic nude BALB/c mouse assessed as tumor growth inhibition at 200 mpk, po measured 2 times every week; assay type: functional; details: HGC-27, po, read-out: TGI
Outline: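 HGC-27 xenograft: 2 × 10^6 cells in 0.2 mL saline s.c. right flank of female BALB/c-nu/nu mice (6–8 weeks); randomized at 100–200 mm3. Oral dosing in 0.5% cmc with Tween 80, intraperitoneal in saline; vehicle given orally daily.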

Mus musculus [7] = assay: In vivo inhibition of PI3K in tumor of human HGC27 cells xenografted in athymic nude BALB/c mouse assessed as reduction in phosphorylated AKT expression at S473 residue by DAB staining based immunohistochemistry method; assay type: functional, organism-based
Outline: (§3)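 HGC-27 xenograft tumors from treated and vehicle mice immunostained for Ki67, Ac-H3 and p-AKT(S473) (200×); integrated optical density analysed; mean ± SEM, n = 5−7, one-way ANOVA versus vehicle.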

Mus musculus [8] = assay: In vivo inhibition of PI3K/HDAC in tumor of human HGC27 cells xenografted in athymic nude BALB/c mouse assessed as reduction in phosphorylated Ki67 expression by DAB staining based immunohistochemistry method; assay type: functional, organism-based; outline: as §3
[9] = Drug metabolism in rat bile assessed as hydrolyzed metabolite formation at 0.74 mg/kg, iv after 1 hr by LC/MS/MS analysis; assay type: ADME, organism-based; details: in vivo
[10] = target: Phosphatidylinositol 4,5-bisphosphate 3-kinase catalytic subunit alpha isoform (Homo sapiens, UniProt P42336); assay: Inhibition of recombinant human PI3Kalpha using PIP2 as substrate incubated for 1 hr by kinase-glo assay
Sequence of Phosphatidylinositol 4,5-bisphosphate 3-kinase catalytic subunit alpha isoform (P42336 whole entry, canonical isoform): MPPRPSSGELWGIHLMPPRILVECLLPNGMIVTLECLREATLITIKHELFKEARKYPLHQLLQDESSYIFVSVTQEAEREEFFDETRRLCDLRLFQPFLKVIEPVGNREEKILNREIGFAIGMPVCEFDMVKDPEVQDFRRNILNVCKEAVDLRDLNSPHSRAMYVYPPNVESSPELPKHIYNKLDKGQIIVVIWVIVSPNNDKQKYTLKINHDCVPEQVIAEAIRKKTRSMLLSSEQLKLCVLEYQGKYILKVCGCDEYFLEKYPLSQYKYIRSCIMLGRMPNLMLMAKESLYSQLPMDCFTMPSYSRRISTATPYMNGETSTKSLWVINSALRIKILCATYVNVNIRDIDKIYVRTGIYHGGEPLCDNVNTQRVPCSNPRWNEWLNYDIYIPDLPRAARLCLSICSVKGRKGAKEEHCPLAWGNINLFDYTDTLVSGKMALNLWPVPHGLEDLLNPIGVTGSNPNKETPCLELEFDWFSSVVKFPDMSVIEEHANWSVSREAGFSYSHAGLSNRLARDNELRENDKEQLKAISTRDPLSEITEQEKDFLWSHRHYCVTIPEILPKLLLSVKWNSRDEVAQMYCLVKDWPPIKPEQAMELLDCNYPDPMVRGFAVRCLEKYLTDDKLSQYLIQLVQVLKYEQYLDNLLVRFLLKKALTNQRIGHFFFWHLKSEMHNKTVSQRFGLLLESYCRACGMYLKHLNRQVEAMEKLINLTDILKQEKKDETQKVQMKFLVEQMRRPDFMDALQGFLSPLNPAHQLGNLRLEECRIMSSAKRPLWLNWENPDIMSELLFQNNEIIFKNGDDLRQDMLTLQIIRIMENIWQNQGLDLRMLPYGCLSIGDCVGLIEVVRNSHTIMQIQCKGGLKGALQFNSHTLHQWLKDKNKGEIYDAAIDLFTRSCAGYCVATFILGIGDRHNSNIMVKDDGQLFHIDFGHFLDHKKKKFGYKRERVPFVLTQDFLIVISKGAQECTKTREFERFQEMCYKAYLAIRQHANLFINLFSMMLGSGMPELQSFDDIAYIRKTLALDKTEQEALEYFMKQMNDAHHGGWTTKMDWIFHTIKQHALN

[11] = target: Protein deacetylase HDAC6 (Homo sapiens, UniProt Q9UBN7); assay: Inhibition of HDAC6 (unknown origin) using Ac-peptide as substrate preincubated for 15 mins followed by substrate addition and measured after 1 hr
Sequence of Protein deacetylase HDAC6 (Q9UBN7 whole entry): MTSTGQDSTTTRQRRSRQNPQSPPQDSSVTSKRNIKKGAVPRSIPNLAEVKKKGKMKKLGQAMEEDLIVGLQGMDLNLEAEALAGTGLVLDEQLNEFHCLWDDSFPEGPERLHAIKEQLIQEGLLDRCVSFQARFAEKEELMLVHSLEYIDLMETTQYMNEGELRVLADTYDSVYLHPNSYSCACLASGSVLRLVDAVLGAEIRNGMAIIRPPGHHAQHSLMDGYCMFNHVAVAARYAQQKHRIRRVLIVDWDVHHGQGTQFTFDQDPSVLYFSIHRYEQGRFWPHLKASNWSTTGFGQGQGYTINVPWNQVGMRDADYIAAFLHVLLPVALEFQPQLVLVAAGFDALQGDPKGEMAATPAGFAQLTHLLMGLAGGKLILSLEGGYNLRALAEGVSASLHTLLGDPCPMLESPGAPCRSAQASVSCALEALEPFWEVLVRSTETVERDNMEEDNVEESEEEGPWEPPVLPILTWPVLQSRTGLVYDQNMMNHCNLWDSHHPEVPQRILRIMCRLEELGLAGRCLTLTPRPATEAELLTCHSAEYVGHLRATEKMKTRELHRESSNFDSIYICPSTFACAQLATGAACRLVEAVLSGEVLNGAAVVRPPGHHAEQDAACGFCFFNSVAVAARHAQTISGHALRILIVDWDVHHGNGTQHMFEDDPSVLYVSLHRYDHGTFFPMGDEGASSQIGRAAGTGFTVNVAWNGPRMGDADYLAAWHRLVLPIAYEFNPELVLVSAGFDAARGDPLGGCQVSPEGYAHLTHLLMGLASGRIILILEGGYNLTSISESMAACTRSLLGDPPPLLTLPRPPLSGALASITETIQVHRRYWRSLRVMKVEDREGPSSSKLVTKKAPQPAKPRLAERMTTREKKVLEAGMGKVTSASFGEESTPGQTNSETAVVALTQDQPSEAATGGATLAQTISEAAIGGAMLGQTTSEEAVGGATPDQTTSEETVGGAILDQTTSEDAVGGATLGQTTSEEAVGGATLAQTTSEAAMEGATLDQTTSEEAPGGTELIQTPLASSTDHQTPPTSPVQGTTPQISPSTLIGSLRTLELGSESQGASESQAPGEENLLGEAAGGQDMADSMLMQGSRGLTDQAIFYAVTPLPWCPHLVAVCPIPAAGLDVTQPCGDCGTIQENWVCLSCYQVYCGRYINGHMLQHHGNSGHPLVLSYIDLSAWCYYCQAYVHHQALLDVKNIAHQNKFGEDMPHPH

Homo sapiens [12] = organism: Homo sapiens; assay: Selectivity ratio, ratio of IC50 for recombinant human PIK3CB to recombinant human His-tagged PIK3CD/PIK3R1 expressed in baculovirus expression system
Homo sapiens [13] = organism: Homo sapiens; assay: Selectivity ratio, ratio of IC50 for recombinant human His-tagged PIK3CG expressed in baculovirus expression system to recombinant human His-tagged PIK3CD/PIK3R1 expressed in baculovirus expression system
Homo sapiens [14] = organism: Homo sapiens; assay: Selectivity ratio, ratio of IC50 for recombinant human N-terminal FLAG-tagged mTOR (1362 to end amino acids) to IC50 for recombinant human PI3Kalpha
Homo sapiens [15] = organism: Homo sapiens; assay: Selectivity ratio, ratio of IC50 for recombinant human N-terminal FLAG-tagged mTOR (1362 to end amino acids) to IC50 for recombinant human His-tagged PIK3CD/PIK3R1 expressed in baculovirus expression system
Homo sapiens [16] = organism: Homo sapiens; assay: Inhibition of PI3K in human HCT116 cells assessed as reduction in AKT phosphorylation at T308 residue at 0.02 to 0.5 uM after 16 hrs by Western blot analysis; assay type: cell-based; outline: as §1
[17] = target: T1, Histone deacetylase (Homo sapiens) (UniProt Q13547+O15379+Q9UBN7+Q92769+Q9UQL6+Q8WUI4+Q9BY41+Q96DB2+P56524+Q9UKV0+Q969S8); assay: Inhibition of HDAC in human HCT116 cells assessed as increase in acetylated histone H3 levels after 16 hrs by Western blot analysis; assay type: cell-based
Outline: (§4)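 HCT116 cells lysed in RIPA after washes in cold PBS. 40 μg protein run on 10−12% SDS-PAGE and transferred to nitrocellulose. Membrane blocked in 5% milk/TBST for 0.5 h, primary antibodies 1:1000 overnight at 4 °C, secondary 1:1000 for 1 h, ECL detection.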

[18] = target: T1, Histone deacetylase (Homo sapiens); assay: Inhibition of HDAC in human HCT116 cells assessed as increase in acetylated p53 levels after 16 hrs by Western blot analysis; assay type: cell-based; outline: as §4
Homo sapiens [19] = organism: Homo sapiens; assay: Inhibition of HDAC/PI3K in human HCT116 cells assessed as increase in cleaved PARP level at 0.02 to 0.5 uM after 16 hrs by Western blot analysis; assay type: cell-based; outline: as §1
[20] = Selectivity index, ratio of IC50 for human PBMC cells to IC50 for human HCT116 cells; assay type: toxicity; details: PBMC cells and HCT116 cells, read-out: Ratio IC50
Outline: (§5)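 Ratio of IC50s from the MTT assay: PBMC or LO2 cells versus HCT116. Cells seeded at 2000/well, attached overnight at 37 °C, treated 96 h, MTT 4 h, formazan dissolved in DMSO, A570.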

[21] = Selectivity index, ratio of IC50 for human LO2 cells to IC50 for human HCT116 cells; assay type: toxicity; details: LO2 cells and HCT116 cells, read-out: Ratio IC50; outline: as §5

## COc1ncc(-c2cc(OCCCCCCC(=O)NO)c3ncnc(C)c3c2)cc1F
[1]
  Drug metabolism: Metabolite_Detected
[2]
  Activity: 1.4%
Homo sapiens [3]
  inhibition: Active
[4]
  half-life: 0.33 h
[5]
  half-life: 2.07 h
HCT-116
  inhibition in vivo at 150 mg/kg: 45.8%
Mus musculus [6]
  inhibition: Dose-dependent effect
HGC-27
  inhibition in vivo at 200 mg/kg: 45.9%
Mus musculus [7]
  inhibition: Active
Mus musculus [8]
  inhibition: Active
[9]
  Drug metabolism: Metabolite_Detected

## COc1ccc(-c2cc(OCCN(C)c3ncc(C(=O)NO)cn3)c3ncnc(C)c3c2)cn1
[10]
  IC50: 226 nM
[11]
  IC50: 17 nM
Homo sapiens [12]
  Ratio IC50: > 5
Homo sapiens [13]
  Ratio IC50: > 5
Homo sapiens [14]
  Ratio IC50: > 27
Homo sapiens [15]
  Ratio IC50: > 27
Homo sapiens [16]
  inhibition: Active
[17]
  inhibition: Dose-dependent effect
[18]
  inhibition: Dose-dependent effect
Homo sapiens [19]
  inhibition: Active
[20]
  selectivity ratio: 8240
[21]
  selectivity ratio: 1430
